Assay results taken from ChEMBL document CHEMBL1125159, “Synthesis and antihyperglycemic activity of novel 5-(naphthalenylsulfonyl)-2,4-thiazolidinediones” (J Med Chem, 1990).
Calls of active or inactive are those of the source. The rule behind the calls is not given here.

Tests used:
Mus musculus [1] = organism: Mus musculus; assay: Decrease in blood glucose in mice compared to vehicle controls.; assay type: functional, organism-based
Outline: (§1)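 Male genetically diabetic db/db mice (C57BL/KsJ, 3–7 months old), 4–6 per group. Compound 100 mg/kg given by oral gavage once daily for 4 days in 2% Tween 80/saline. Mice fasted 18 h before the final dose. Insulin 0.5 unit/kg sc given 2 h after drug. Tail-tip blood taken 2 h later from unanesthetized mice. Plasma glucose reported as percent change versus vehicle group, mean ± SE.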

Mus musculus [2] = organism: Mus musculus; assay: Percent decrease in blood glucose relative to vehicle-treated group with use of four to six mice; assay type: functional; outline: as §1
[3] = Ionization constant for the compound; assay type: physicochemical
Rattus norvegicus [4] = assay: Blood lactate level in 24 hr fasted Sprauge-Dawley rats at a dose of 200 mg/kg per day in four divided doses which were administered intraperitoneally; assay type: functional; conditions: route intraperitoneal
Outline: (§2)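 24 h-fasted Sprague-Dawley rats were dosed ip at 200 mg/kg per day in four divided doses. They were then anesthetized with halothane and blood was drawn from the iliac artery for blood lactate and plasma glucose. N = 8 rats per group, compared with vehicle (p < 0.05).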

Mus musculus [5] = assay: Plasma glucose level in diabetic db/db mice at a dose of 100 mg/kg per day for four days administered orally after fed state
Mus musculus [6] = assay: Plasma glucose level in diabetic db/db mice at a dose of 100 mg/kg per day for four days administered orally after 18-h fasted state
Rattus norvegicus [7] = assay: Plasma glucose level in 24 hr fasted Sprauge-Dawley rats at a dose of 200 mg/kg per day in four divided doses which were administered intraperitoneally; assay type: functional, organism-based; outline: as §2
Rattus norvegicus [8] = assay: Evaluated for the plasma glucose level in 24 hr fasted Sprauge-Dawley rats at a dose of 200 mg/kg/day in four divided doses administered intraperitoneally; assay type: functional, organism-based; outline: as §2
Rattus norvegicus [9] = assay: Evaluated for the blood lactate level in 24 hr fasted Sprague-Dawley rats at a dose of 200 mg/kg/day in four divided doses administered intraperitoneally; assay type: functional; conditions: route intraperitoneal; outline: as §2
Rattus norvegicus [10] = assay: Blood lactate level in 24 hr fasted Sprauge-Dawley rats at a dose of 200 mg/kg per day in four divided doses which were administered intraperitoneally,; assay type: functional; conditions: route intraperitoneal; outline: as §2

| Compound | Decrease (Mus musculus [1]) | Decrease (Mus musculus [2]) [%] | further results |
| --- | --- | --- | --- |
| O=C1NC(=O)C(Sc2ccc3cc(O)c(O)cc3c2)S1 (stereo unspecified) | inactive | – | – |
| CCCCCCCCS(=O)(=O)C1SC(=O)NC1=O (stereo unspecified) | inactive | – | – |
| COc1ccc2cc(S(=O)(=O)C3SC(=O)NC3=O)ccc2c1Br (stereo unspecified) | inactive | – | – |
| O=C1NC(=O)C(S(=O)(=O)Cc2ccc3ccccc3c2)S1 (stereo unspecified) | inactive | – | – |
| COc1cccc2cccc(S(=O)(=O)C3SC(=O)NC3=O)c12 (stereo unspecified) | inactive | – | – |
| O=C1NC(=O)C(S(=O)(=O)c2cccc3c(Br)cccc23)S1 (stereo unspecified) | – | -29 | – |
| CN1C(=O)SC(S(=O)(=O)c2cccc3c(Br)cccc23)C1=O (stereo unspecified) | inactive | – | – |
| O=C1NC(=O)C(CSc2ccc3ccccc3c2)S1 (stereo unspecified) | inactive | – | – |
| O=C1NC(=O)C([S+]([O-])c2ccc3ccccc3c2)S1 (stereo unspecified) | inactive | – | – |
| O=C1NC(=O)C(Sc2ccc3ccccc3c2Br)S1 (stereo unspecified) | inactive | – | – |
| O=C1NC(=O)C(Sc2ccc3ccccc3c2)S1 (stereo unspecified) | – | -29 | pKa [3]: 5.58 |
| CCOC(=O)Oc1ccc2cc(SC3SC(=O)NC3=O)ccc2c1 (stereo unspecified) | inactive | – | – |
| CCOC(=O)Oc1cc2ccc(S(=O)(=O)C3SC(=O)NC3=O)cc2cc1OC(=O)OCC (stereo unspecified) | inactive | – | – |
| COc1ccc2cc(S(=O)(=O)C3SC(=O)NC3=O)ccc2c1C(F)(F)F (stereo unspecified) | inactive | – | – |
| O=C1NC(=O)C(S(=O)(=O)c2ccc3cc(OCc4ccccc4)ccc3c2)S1 (stereo unspecified) | inactive | – | – |
| O=C1NC(=O)C(Sc2ccc3cc(O)ccc3c2)S1 (stereo unspecified) | – | -19 | – |
| CC1(S(=O)(=O)c2cccc3ccccc23)SC(=O)NC1=O (stereo unspecified) | inactive | – | – |

| Compound | Decrease (Mus musculus [1]) | Decrease (Mus musculus [2]) [%] | further results |
| --- | --- | --- | --- |
| O=C1NC(=O)C(S(=O)(=O)c2ccc(Br)cc2)S1 (stereo unspecified) | inactive | – | – |
| O=C1NC(=O)C(S(=O)(=O)c2ccc(F)cc2)S1 (stereo unspecified) | inactive | – | – |
| CCOC(=O)Oc1ccc2cc(S(=O)(=O)C3SC(=O)NC3=O)ccc2c1 (stereo unspecified) | inactive | – | – |
| COc1ccc2cc(SC3SC(=O)NC3=O)ccc2c1C(F)(F)F (stereo unspecified) | – | -32 | – |
| CC1(COc2ccc(CC3SC(=O)NC3=O)cc2)CCCCC1 (stereo unspecified) [CIGLITAZONE] | – | -35 | pKa [3]: 6.82; Blood lactate (Rattus norvegicus [4]): 8 mg/dL; Plasma glucose level (Mus musculus [5]): 313 mg/dL; Plasma glucose level (Mus musculus [6]): 285 mg/dL; Plasma glucose level (Rattus norvegicus [7]): 83 mg/dL |
| N=C(N)NC(=N)NCCc1ccccc1 [PHENFORMIN] | – | – | Plasma glucose level (Rattus norvegicus [8]): 85 mg/dL; Blood lactate (Rattus norvegicus [9]): 12.2 mg/dL |
| CCCCCCCCSC1SC(=O)NC1=O (stereo unspecified) | inactive | – | – |
| CN1C(=O)SC(C)(S(=O)(=O)c2cccc3c(Br)cccc23)C1=O (stereo unspecified) | inactive | – | – |
| O=C1NC(=O)C(Oc2ccc3ccccc3c2)S1 (stereo unspecified) | inactive | – | – |
| CCOC(=O)Oc1cc2ccc(SC3SC(=O)NC3=O)cc2cc1OC(=O)OCC (stereo unspecified) | – | -22 | – |
| O=C1NC(=O)C(S(=O)(=O)c2ccc3ccccc3c2Br)S1 (stereo unspecified) | inactive | – | – |
| O=C1NC(=O)C(S(=O)(=O)c2ccc3ccccc3c2)S1 (stereo unspecified) | – | -63 | pKa [3]: 3.95; Blood lactate (Rattus norvegicus [10]): 7.2 mg/dL; Plasma glucose level (Mus musculus [5]): 352 mg/dL; Plasma glucose level (Mus musculus [6]): 243 mg/dL; Plasma glucose level (Rattus norvegicus [7]): 77 mg/dL |
| CC1(COc2ccc(S(=O)(=O)C3SC(=O)NC3=O)cc2)CCCCC1 (stereo unspecified) | inactive | – | – |
| O=C1NC(=O)C(Cc2ccc3ccccc3c2)S1 (stereo unspecified) | – | -38 | pKa [3]: 6.83 |
| COc1ccc2c(S(=O)(=O)C3SC(=O)NC3=O)cccc2c1C(F)(F)F (stereo unspecified) | – | -40 | – |
| O=C1NC(=O)C(S(=O)(=O)c2cccc3ccccc23)S1 (stereo unspecified) | – | -34 | – |
